Assay results: ChEMBL document CHEMBL4392827, “Tryptamine derivatives disarm colistin resistance in polymyxin-resistant gram-negative bacteria” (Bioorg Med Chem, 2019)

Key:
Acinetobacter baumannii [1] = assay: Potentiation of colistin-induced antimicrobial activity against colistin-resistant Acinetobacter baumannii ATCC 17978 expressing mcr1 gene assessed as fold reduction in colistin MIC at 60 uM after 18 hrs by broth microdilution assay; assay type: functional
In short: (§1)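 Checkerboard-style resensitization following adapted CLSI broth microdilution. Bacteria were grown 4–6 h in CAMHB and subcultured to 5×10^5 CFU/mL. Adjuvant was added from DMSO stock and held constant while colistin was serially diluted in the dosed subculture. Plates were incubated stationary at 37°C for 18 h, then MICs were read. Fold reduction was taken relative to the colistin MIC without adjuvant.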

Escherichia coli [2] = assay: Potentiation of colistin-induced antimicrobial activity against colistin-resistant Escherichia coli ATCC 25922 expressing mcr1 gene assessed as fold reduction in colistin MIC at 60 uM after 18 hrs by broth microdilution assay; assay type: functional; in short: as §1
Acinetobacter baumannii [3] = assay: Potentiation of colistin-induced antimicrobial activity against colistin-resistant Acinetobacter baumannii 4106 assessed as fold reduction in colistin MIC at 60 uM after 18 hrs by broth microdilution assay; assay type: functional; in short: as §1
Klebsiella pneumoniae [4] = assay: Potentiation of colistin-induced antimicrobial activity against colistin-resistant Klebsiella pneumoniae B9 assessed as fold reduction in colistin MIC at 60 uM after 18 hrs by broth microdilution assay; assay type: functional; in short: as §1
Acinetobacter baumannii [5] = assay: Toxicity in Acinetobacter baumannii ATCC 17978 expressing mcr1 gene after 18 hrs by broth microdilution assay; assay type: organism-based
In short: (§2)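 Single-agent MIC per CLSI broth microdilution. Cells from a 4–6 h culture in cation-adjusted Mueller-Hinton broth adjusted to 5 ×10^5 CFU/mL. Compound (DMSO stock) added to 200 μM top concentration and twofold serially diluted six times, with an untreated control row. Plates sealed and incubated stationary at 37°C for 18 h before MIC read.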

Escherichia coli [6] = assay: Toxicity in Escherichia coli ATCC 25922 after 18 hrs by broth microdilution assay; assay type: organism-based; conditions: in vitro; in short: as §2
Acinetobacter baumannii [7] = assay: Toxicity in Acinetobacter baumannii 4106 after 18 hrs by broth microdilution assay; assay type: organism-based; conditions: in vitro; in short: as §2
Klebsiella pneumoniae [8] = assay: Toxicity in Klebsiella pneumoniae B9 after 18 hrs by broth microdilution assay; assay type: organism-based; in short: as §2
Acinetobacter baumannii [9] = assay: Potentiation of colistin-induced antimicrobial activity against Acinetobacter baumannii ATCC 17978 assessed as fold reduction in colistin MIC at 60 uM after 18 hrs by broth microdilution assay; assay type: functional
In short: (§3)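 Bacteria grown 4–6 h in cation-adjusted Mueller-Hinton broth and diluted to 5 ×10^5 CFU/mL. Adjuvant from DMSO stock held at fixed 60 μM while colistin is twofold serially diluted in the same adjuvant-dosed broth. Plates sealed and kept stationary at 37°C for 18 h. Colistin MIC read and fold reduction taken relative to colistin alone.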

Acinetobacter baumannii [10] = assay: Potentiation of colistin-induced antimicrobial activity against colistin-resistant Acinetobacter baumannii isolate 3942 assessed as fold reduction in colistin MIC at 60 uM after 18 hrs by broth microdilution assay; assay type: functional; in short: as §1
Escherichia coli [11] = assay: Potentiation of colistin-induced antimicrobial activity against Escherichia coli ATCC 25922 assessed as fold reduction in colistin MIC at 60 uM after 18 hrs by broth microdilution assay; assay type: functional; in short: as §3
Klebsiella pneumoniae [12] = assay: Potentiation of colistin-induced antimicrobial activity against Klebsiella pneumoniae ATCC BAA-2146 expressing NDM1 gene assessed as fold reduction in colistin MIC at 60 uM after 18 hrs by broth microdilution assay; assay type: functional; in short: as §3
Klebsiella pneumoniae [13] = assay: Potentiation of colistin-induced antimicrobial activity against colistin-resistant Klebsiella pneumoniae isolate A5 assessed as fold reduction in colistin MIC at 60 uM after 18 hrs by broth microdilution assay; assay type: functional; in short: as §1
Acinetobacter baumannii [14] = assay: Potentiation of colistin-induced antimicrobial activity against colistin-sensitive Acinetobacter baumannii 5075 assessed as fold reduction in colistin MIC at 60 uM after 18 hrs by broth microdilution assay; assay type: functional; in short: as §3
Acinetobacter baumannii [15] = assay: Potentiation of colistin-induced antimicrobial activity against colistin-resistant Acinetobacter baumannii isolate 3941 assessed as fold reduction in colistin MIC at 60 uM after 18 hrs by broth microdilution assay; assay type: functional; in short: as §1
Acinetobacter baumannii [16] = assay: Potentiation of colistin-induced antimicrobial activity against colistin-resistant Acinetobacter baumannii isolate 4112 assessed as fold reduction in colistin MIC at 60 uM after 18 hrs by broth microdilution assay; assay type: functional; in short: as §1
Klebsiella pneumoniae [17] = assay: Potentiation of colistin-induced antimicrobial activity against colistin-resistant Klebsiella pneumoniae isolate C3 assessed as fold reduction in colistin MIC at 60 uM after 18 hrs by broth microdilution assay; assay type: functional; in short: as §1

Row | Compound | fold change (FC) (Acinetobacter baumannii [1]) | fold change (FC) (Escherichia coli [2]) | fold change (FC) (Acinetobacter baumannii [3]) | fold change (FC) (Klebsiella pneumoniae [4]) | also measured
1 | Cn1c(C(=O)NCCc2c[nH]c3ccccc23)cc(Br)c1Br | 16 | 2 | 32 | 256 | 
2 | O=C(NCCc1c[nH]c2ccccc12)c1ccc[nH]1 | 2 | 0 | 2 | 0 | 
3 | O=C(NCCc1c[nH]c2ccccc12)c1cccs1 | 0 | 0 | 8 | 0 | 
4 | O=C(NCCc1c[nH]cn1)c1cc(Br)c(Br)[nH]1 | 0 | 0 | 8 | 0 | MIC (Acinetobacter baumannii [5]): > 200 µM; MIC (Escherichia coli [6]): > 200 µM; MIC (Acinetobacter baumannii [7]): > 200 µM; MIC (Klebsiella pneumoniae [8]): > 200 µM
5 | O=C(NC1Cc2ccccc2C1)c1cc(Br)c(Br)[nH]1 | 0 | 0 | 8 | 0 | MIC (Acinetobacter baumannii [5]): > 200 µM; MIC (Escherichia coli [6]): > 200 µM; MIC (Acinetobacter baumannii [7]): > 200 µM; MIC (Klebsiella pneumoniae [8]): > 200 µM
6 | O=C(NCCc1c[nH]c2ccccc12)c1ccc(Br)o1 | 2 | 0 | 16 | 64 | 
7 | O=C(NCCc1c[nH]c2ccccc12)c1cc(I)c(I)[nH]1 | 16 | 4 | 128 | 2048 | fold change (FC) (Acinetobacter baumannii [9]): 2; fold change (FC) (Acinetobacter baumannii [10]): 128; fold change (FC) (Escherichia coli [11]): 2; fold change (FC) (Klebsiella pneumoniae [12]): 2; fold change (FC) (Klebsiella pneumoniae [13]): 256; fold change (FC) (Acinetobacter baumannii [14]): 2; fold change (FC) (Acinetobacter baumannii [15]): 128; fold change (FC) (Acinetobacter baumannii [16]): 128; fold change (FC) (Klebsiella pneumoniae [17]): 512
8 | O=C(NCCc1c[nH]c2ccccc12)c1ccc(Br)c(Br)n1 | 0 | 0 | 8 | 128 | 
9 | O=C(NCCc1c[nH]c2ccccc12)c1ccccn1 | 0 | 0 | 8 | 0 | 
10 | Cn1cccc1C(=O)NCCc1c[nH]c2ccccc12 | 0 | 0 | 2 | 0 | 
11 | O=C(NCCc1c[nH]c2ccccc12)c1cc(Br)c(Br)n1Cc1ccccc1 | 2 | 0 | 8 | 16 | 
12 | CCCCn1c(C(=O)NCCc2c[nH]c3ccccc23)cc(Br)c1Br | 2 | 0 | 16 | 16 | 
13 | O=C(NCCc1c[nH]c2ccccc12)c1cc(Br)c(Br)o1 | 16 | 2 | 64 | 512 | 
14 | O=C(NCCc1c[nH]c2ccccc12)c1cc(Br)c(Br)s1 | 16 | 2 | 32 | 512 | 
15 | O=C(NCc1ccccc1)c1cc(Br)c(Br)[nH]1 | 0 | 0 | 2 | 2 | MIC (Acinetobacter baumannii [5]): > 200 µM; MIC (Escherichia coli [6]): > 200 µM; MIC (Acinetobacter baumannii [7]): > 200 µM; MIC (Klebsiella pneumoniae [8]): > 200 µM
16 | O=C(NCCc1c[nH]c2ccccc12)c1cc(Cl)c[nH]1 | 2 | 2 | 16 | 8 | 

Row | Compound | fold change (FC) (Acinetobacter baumannii [1]) | fold change (FC) (Escherichia coli [2]) | fold change (FC) (Acinetobacter baumannii [3]) | fold change (FC) (Klebsiella pneumoniae [4]) | also measured
17 | O=C(NCCc1c[nH]c2ccccc12)c1cc(Cl)c(Cl)[nH]1 | 32 | 8 | 256 | 1024 | 
18 | O=C(NCCc1c[nH]c2ccccc12)c1cncc(Br)c1 | 0 | 0 | 4 | 8 | 
19 | O=C(NCCc1csc2ccccc12)c1cc(Br)c(Br)[nH]1 | 8 | 4 | 32 | 16 | MIC (Acinetobacter baumannii [5]): > 200 µM; MIC (Escherichia coli [6]): > 200 µM; MIC (Acinetobacter baumannii [7]): > 200 µM; MIC (Klebsiella pneumoniae [8]): > 200 µM
20 | O=C(NCc1c[nH]c2ccccc12)c1cc(I)c(I)[nH]1 | 0 | 0 | 0 | 0 | 
21 | O=C(NCCc1ccccn1)c1cc(Br)c(Br)[nH]1 | 0 | 0 | 0 | 2 | MIC (Acinetobacter baumannii [5]): > 200 µM; MIC (Escherichia coli [6]): > 200 µM; MIC (Acinetobacter baumannii [7]): > 200 µM; MIC (Klebsiella pneumoniae [8]): > 200 µM
22 | O=C(NCCc1c[nH]c2ccccc12)c1cc(Br)c[nH]1 | 16 | 2 | 64 | 128 | 
23 | Cn1cc(CCNC(=O)c2cc(Br)c(Br)[nH]2)c2ccccc21 | 0 | 0 | 4 | 0 | MIC (Acinetobacter baumannii [5]): > 200 µM; MIC (Escherichia coli [6]): > 200 µM; MIC (Acinetobacter baumannii [7]): > 200 µM; MIC (Klebsiella pneumoniae [8]): > 200 µM
24 | O=C(NCCc1c[nH]c2ccc(O)cc12)c1cc(Br)c(Br)[nH]1 | 4 | 4 | 4 | 8 | MIC (Acinetobacter baumannii [5]): > 200 µM; MIC (Escherichia coli [6]): > 200 µM; MIC (Acinetobacter baumannii [7]): > 200 µM; MIC (Klebsiella pneumoniae [8]): > 200 µM
25 | Cn1cc(Br)cc1C(=O)NCCc1c[nH]c2ccccc12 | 4 | 2 | 32 | 4 | 
26 | COc1ccc2[nH]cc(CCNC(=O)c3cc(Br)c(Br)[nH]3)c2c1 | 8 | 2 | 128 | 128 | MIC (Acinetobacter baumannii [5]): > 200 µM; MIC (Escherichia coli [6]): > 200 µM; MIC (Acinetobacter baumannii [7]): > 200 µM; MIC (Klebsiella pneumoniae [8]): > 200 µM
27 | O=C(NCCc1c[nH]c2ccccc12)c1cccc(Br)n1 |  |  | 16 | 1024 | fold change (FC) (Acinetobacter baumannii [9]): 2; fold change (FC) (Acinetobacter baumannii [10]): 8; fold change (FC) (Escherichia coli [11]): 2; fold change (FC) (Klebsiella pneumoniae [12]): 2; fold change (FC) (Klebsiella pneumoniae [13]): 0; fold change (FC) (Acinetobacter baumannii [14]): 0; fold change (FC) (Acinetobacter baumannii [15]): 8; fold change (FC) (Acinetobacter baumannii [16]): 8; fold change (FC) (Klebsiella pneumoniae [17]): 512
28 | O=C(NCCc1cn(Cc2ccccc2)c2ccccc12)c1cc(Br)c(Br)[nH]1 | 0 | 0 | 0 | 0 | MIC (Acinetobacter baumannii [5]): > 200 µM; MIC (Escherichia coli [6]): > 200 µM; MIC (Acinetobacter baumannii [7]): > 200 µM; MIC (Klebsiella pneumoniae [8]): > 200 µM
29 | O=C(NCCc1c[nH]c2ccccc12)c1cc(I)c[nH]1 | 16 |  | 64 | 2048 | fold change (FC) (Acinetobacter baumannii [9]): 2; fold change (FC) (Acinetobacter baumannii [10]): 32; fold change (FC) (Escherichia coli [11]): 2; fold change (FC) (Klebsiella pneumoniae [12]): 2; fold change (FC) (Klebsiella pneumoniae [13]): 32; fold change (FC) (Acinetobacter baumannii [14]): 0; fold change (FC) (Acinetobacter baumannii [15]): 64; fold change (FC) (Acinetobacter baumannii [16]): 32; fold change (FC) (Klebsiella pneumoniae [17]): 128
30 | O=C(NCc1c[nH]c2ccccc12)c1cccc(Br)n1 | 0 | 0 | 32 | 32 | 
31 | O=C(NCCc1c[nH]c2ccccc12)c1sccc1Br | 4 | 2 | 64 | 128 | 
